In ChEMBL document CHEMBL1268807, “Discovery of small molecule inhibitors of the PH domain leucine-rich repeat protein phosphatase (PHLPP) by chemical and virtual screening” (J Med Chem, 2010) one finds inhibition, IC50 and Activity data, which are given here for 30 compounds.

Data set [1] has as its system HT20. As to the kind of experiment: Inhibition of PHLPP in human […] cells assessed as increase of phosphorylation of Akt on Ser 473 at 100 to 250 uM after 24 hrs by immunoblotting relative to control. The data set is classed as cell-based. In short, it runs like this: (§1)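 HT29 colon cells kept in DMEM with 5% FBS were given compounds (100 or 250 μM, DMSO vehicle) for 24 h, then lysed on ice. […] Densitometry normalized to actin and expressed relative to control lanes; three experiments, mean ± SEM.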

The subject of another data set is HT-29 (Homo sapiens). As to the kind of experiment: Inhibition of PHLPP in human HT29 cells assessed as increase of phosphorylation of Akt on Ser 473 at 100 to 250 uM after 24 hrs by immunoblotting relative to control. (Immunoblotting shows a protein as a band on a membrane.)
Data set [2] has as its target T1, PH domain leucine-rich repeat-containing protein phosphatase 2 (Homo sapiens, UniProt Q6ZVD8).
T1 sequence (Q6ZVD8 whole entry): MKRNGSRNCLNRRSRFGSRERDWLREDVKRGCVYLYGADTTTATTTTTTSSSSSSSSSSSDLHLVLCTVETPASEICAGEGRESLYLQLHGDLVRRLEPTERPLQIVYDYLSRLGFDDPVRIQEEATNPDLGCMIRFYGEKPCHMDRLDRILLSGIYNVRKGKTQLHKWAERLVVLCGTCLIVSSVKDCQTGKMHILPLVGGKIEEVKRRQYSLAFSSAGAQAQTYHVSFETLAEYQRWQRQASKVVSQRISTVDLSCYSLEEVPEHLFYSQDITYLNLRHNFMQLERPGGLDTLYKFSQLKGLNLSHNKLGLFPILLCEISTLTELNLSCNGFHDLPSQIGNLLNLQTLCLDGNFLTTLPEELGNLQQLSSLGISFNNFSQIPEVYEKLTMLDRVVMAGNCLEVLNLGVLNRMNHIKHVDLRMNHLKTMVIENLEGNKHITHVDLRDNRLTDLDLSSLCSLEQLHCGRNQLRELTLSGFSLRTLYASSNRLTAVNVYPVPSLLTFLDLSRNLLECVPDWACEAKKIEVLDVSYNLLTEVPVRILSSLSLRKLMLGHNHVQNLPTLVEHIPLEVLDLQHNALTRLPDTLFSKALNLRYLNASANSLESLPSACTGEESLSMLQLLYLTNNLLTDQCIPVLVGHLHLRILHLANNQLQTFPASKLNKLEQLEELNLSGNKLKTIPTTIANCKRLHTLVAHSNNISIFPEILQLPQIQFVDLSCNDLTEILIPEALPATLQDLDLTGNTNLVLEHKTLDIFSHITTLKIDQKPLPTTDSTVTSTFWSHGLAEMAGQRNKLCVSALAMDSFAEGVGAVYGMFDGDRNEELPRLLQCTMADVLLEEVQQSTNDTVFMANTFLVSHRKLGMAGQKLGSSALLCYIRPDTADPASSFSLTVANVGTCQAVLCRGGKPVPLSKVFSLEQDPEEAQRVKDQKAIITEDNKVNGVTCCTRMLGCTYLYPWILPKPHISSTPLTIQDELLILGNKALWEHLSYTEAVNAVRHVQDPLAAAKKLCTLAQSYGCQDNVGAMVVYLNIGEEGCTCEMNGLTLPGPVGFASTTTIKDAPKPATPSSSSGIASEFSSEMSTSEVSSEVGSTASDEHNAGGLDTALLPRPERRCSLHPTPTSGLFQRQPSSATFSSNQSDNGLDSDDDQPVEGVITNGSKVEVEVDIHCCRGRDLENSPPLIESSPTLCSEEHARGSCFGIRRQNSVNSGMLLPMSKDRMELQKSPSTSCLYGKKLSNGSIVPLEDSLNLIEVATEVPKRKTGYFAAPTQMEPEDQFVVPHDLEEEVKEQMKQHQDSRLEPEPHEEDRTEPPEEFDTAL
As to the kind of experiment: Inhibition of PHLPP2 phosphatase domain expressed in Escherichia coli. In short, it runs like this:
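A405 was followed over time, slope taken, no-enzyme background subtracted. Inhibitor at seven concentrations versus DMSO (100%); fit to eq 1, IC50 = −C0 ln(1/2).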

Data set [3] concerns HT20. As to the kind of experiment: Inhibition of PHLPP in human […] cells assessed as increase of phosphorylation of FoxO1/3alpha on Thr 24/32 at 100 uM after 24 hrs by immunoblotting. Type of data set: cell-based. In outline: as §1
The subject of data set [4] is HT20. As to the kind of experiment: Inhibition of PHLPP in human […] cells assessed as increase of phosphorylation of Akt on Ser 473 at 100 uM after 24 hrs by immunoblotting. The data set is classed as cell-based. In outline: as §1
The test system of data set [5] is HT20. As to the kind of experiment: Inhibition of PHLPP in human […] cells assessed as increase of phosphorylation of GSK3 alpha/beta on Ser21/9 at 100 uM after 24 hrs by immunoblotting. Type of data set: cell-based. In short, it runs like this:
as §1

The next data set relates to HT-29. As to the kind of experiment: Cytotoxicity against human HT-29 cells at 100 uM after 24 hrs. Type of data set: cell-based. The conditions noted are these: ht-29, 24 h.
Data set [6] is described as follows: Inhibition of PHLPP in human […] cells assessed as increase of phosphorylation of FoxO1/3alpha on Thr 24/32 at 100 to 250 uM after 24 hrs by immunoblotting. The data set is classed as cell-based. In short, it runs like this:
as §1

The nature of data set [7]: Inhibition of PHLPP in human […] cells assessed as increase of phosphorylation of GSK3 alpha/beta on Ser21/9 at 100 to 250 uM after 24 hrs by immunoblotting. Type of data set: cell-based. In outline:
as §1

Each structure is given as a SMILES string. Calls of active or inactive are those of the source. No cut-off for these calls is given here.

As for `C[C@]12CC[C@H]3[C@@H](CCC4=CC(=O)CC[C@@]43C)[C@@H]1CC[C@@H]2C(=O)COS(=O)(=O)c1ccc(Br)cc1`, in the data set with HT20 [1], the inhibition entry was “Active”.

Take `COc1cc(-c2ccc(/N=N/c3c(S(=O)(=O)O)cc4cc(N)ccc4c3O)c(OC)c2)ccc1/N=N/c1cc(S(=O)(=O)O)c2ccccc2c1O`: in the data set with HT-29 (Homo sapiens), the inhibition entry was “Active”.

In the case of `COc1cc(/N=N/c2ccc(S(=O)(=O)O)cc2)ccc1/N=N/c1ccc(O)c(C(=O)O)c1`, in the data set with HT-29 (Homo sapiens), the inhibition result was “Active”.

As to `O=C(O)C1CCCCC1c1c2ccc(=O)c(O)c-2oc2c(O)c(O)ccc12` (stereo unspecified), the inhibition result in the data set with HT-29 (Homo sapiens) was “Active”. This compound had an IC50 in data set [2] of 10 µM.

Take `COc1ccc(NCc2c(O)ccc3ccccc23)cc1`: the inhibition entry with HT20 [3] and in the data set on HT20 [5] was “Active” throughout. Also, the inhibition entry in the data set on HT20 [4] was “inactive”.

Regarding `S=C(Nc1ccc2cn[nH]c2c1)Nc1ccc2cn[nH]c2c1`, the inhibition result with HT-29 (Homo sapiens) was “Active”.

With `Nc1cc(N)c(/N=N/c2ccc(S(=O)(=O)O)cc2)cc1/N=N/c1ccc(-c2ccc(/N=N/c3ccc(O)c(C(=O)O)c3)cc2)cc1`, the inhibition entry with HT-29 (Homo sapiens) was “Active”.

For the compound `NS(=O)(=O)c1ccc(/N=N/c2ncccc2O)cc1`, the inhibition entry in the data set on HT-29 (Homo sapiens) is “Active”.

For the compound `Nc1nc(SCc2ccccc2)c2ncn(Cc3ccccc3)c2n1`, the inhibition entry with HT-29 (Homo sapiens) is “Active”.

As for `O=C(O)c1c(O)c(/N=N/c2ccc(S(=O)(=O)Nc3nccs3)cc2)cc2ccccc12`, the inhibition entry in the data set with HT-29 (Homo sapiens) is “Active”.

On to `O=C(O)c1c(O)c(/N=N/c2ccc(S(=O)(=O)Nc3ccccn3)cc2)cc2ccccc12`, for which the inhibition entry in the data set with HT-29 (Homo sapiens) was “Active”.

`CN(C)c1ccc(C(c2ccc(N(C)C)cc2)c2ccc([N+](=O)[O-])cc2)cc1`: the inhibition entry with HT-29 (Homo sapiens) was “Active”.

In the case of `O=C1c2ccccc2-c2cc([N+](=O)[O-])c([N+](=O)[O-])cc21`, the inhibition result with HT-29 (Homo sapiens) was “Active”.

Turning to `CC(=O)Nc1ccc(Nc2cc(S(=O)(=O)O)c(N)c3c2C(=O)c2ccccc2C3=O)cc1`, the inhibition entry in the data set with HT-29 (Homo sapiens) is “Active”.

In the case of `COc1ccc2nc3cc(Cl)ccc3c(Nc3ccc(C(=O)O)c(O)c3)c2c1`, in the data set on HT-29 (Homo sapiens), the inhibition entry is “Active”.

Turning to `Cc1ccc(/N=N/c2c(N)c(C)cc(/N=N/c3ccc(/N=N/c4ccc(O)c(C(=O)O)c4)cc3)c2N)c(S(=O)(=O)O)c1`, the inhibition result with HT-29 (Homo sapiens) was “Active”.

With `CN(C)CCOC(=O)c1ccc(N)cc1`, the inhibition result in the data set with HT-29 (Homo sapiens) was “Active”.

Regarding `COc1cc(NCCC2CCCCN2)c2ncccc2c1` (stereo unspecified), the inhibition entry (with HT-29 (Homo sapiens); in data set [6]; in data set [7]) was “Active” in each case. Moreover, the Activity entry with HT-29 is recorded as “Toxic”.

Regarding `Nc1cc(S(=O)(=O)O)cc2cc(S(=O)(=O)O)c(/N=N/c3ccc(S(=O)(=O)c4ccc(/N=N/c5c(O)ccc6cccc(S(=O)(=O)O)c56)cc4)cc3)c(O)c12`, in the data set with HT-29 (Homo sapiens), the inhibition result is “Active”.

As for `COc1ccc2nc3cc(Cl)ccc3c(Nc3ccc(C(=O)O)cc3)c2c1`, the inhibition entry (in the data set with HT-29 (Homo sapiens); in [6]; in [7]) was “Active” in each case.

Take `Cc1cc(/N=N/c2ccc(/N=N/c3ccc(O)c(C(=O)O)c3)cc2)c(N)cc1N`: the inhibition result (in the data set with HT-29 (Homo sapiens); in [6]; in data set [7]) was “Active” each time. In data set [2], this compound yielded an IC50 of 3.75 µM.

In the case of `CS(=O)(=O)c1ccc2c(/N=N/c3ccc(-c4ccc(/N=N/c5ccc(N)c6cc(S(=O)(=O)O)ccc56)cc4)cc3)ccc(N)c2c1`, in the data set on HT-29 (Homo sapiens), the inhibition result is “Active”.

With `Cc1cc(/N=N/c2ccc(/N=N/c3ccc(S(=O)(=O)O)cc3)cc2)cc(C(=O)O)c1O`, the inhibition entry in the data set on HT-29 (Homo sapiens) was “Active”.

`Nc1c(/N=N/c2ccc(-c3ccc(/N=N/c4cc(S(=O)(=O)O)c5ccccc5c4N)cc3)cc2)cc(S(=O)(=O)O)c2ccccc12`: the inhibition entry in the data set on HT-29 (Homo sapiens) was “Active”.

Turning to `Cc1cc(-c2ccc(/N=N/c3c(S(=O)(=O)O)cc4cc(S(=O)(=O)O)cc(N)c4c3O)c(C)c2)ccc1/N=N/c1cc(S(=O)(=O)O)c2ccccc2c1O`, the inhibition entry with HT-29 (Homo sapiens) is “Active”.

As for `CS(=O)(=O)c1cc2cc(Nc3ccccc3)ccc2c(O)c1/N=N/c1ccc(-c2ccc(/N=N/c3ccc(O)c(C(=O)O)c3)cc2)cc1`, in the data set with HT-29 (Homo sapiens), the inhibition result was “Active”.

Turning to `O=C(O)c1cc(/N=N/c2ccc(S(=O)(=O)Nc3nccs3)cc2)ccc1O`, in the data set on HT-29 (Homo sapiens), the inhibition entry is “Active”.

For `O=S(=O)(O)c1ccc(-c2nnc(-c3ccccn3)nc2-c2ccc(S(=O)(=O)O)o2)o1`, in the data set with HT-29 (Homo sapiens), the inhibition result was “Active”.

On to `NS(=O)(=O)c1ccc(/N=N/c2ccc(O)c(C(=O)O)c2)cc1`, for which, in the data set on HT-29 (Homo sapiens), the inhibition result was “Active”.

For the compound `CS(=O)(=O)c1cc2ccc(Nc3ccccc3)cc2c(O)c1/N=N/c1ccc(-c2ccc(/N=N/c3ccc(O)c(C(=O)O)c3)cc2)cc1`, in the data set on HT-29 (Homo sapiens), the inhibition result was “Active”.

A word on the IC50: it is the midpoint of a concentration-inhibition curve. Lower therefore signals higher potency.
